From PubChem
TRPC6 inh: blocks the mouse TRPC6 cation channel. B-score at 10 µM. HEK293-TRPC6, membrane potential dye, ACh-evoked depolarization; hits give low values. AID 2553. hit rate 1.1% among 310,000. Q61143;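 active = B-score under library mean minus 3 SD, initial fluorescence not abnormally high, positive integrated signal ratio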;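 also: B-score derived from integrated fluorescence ratio over the kinetic read; more negative B-score means stronger inhibition of depolarization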
Target sequence (Q61143 whole entry, looked up): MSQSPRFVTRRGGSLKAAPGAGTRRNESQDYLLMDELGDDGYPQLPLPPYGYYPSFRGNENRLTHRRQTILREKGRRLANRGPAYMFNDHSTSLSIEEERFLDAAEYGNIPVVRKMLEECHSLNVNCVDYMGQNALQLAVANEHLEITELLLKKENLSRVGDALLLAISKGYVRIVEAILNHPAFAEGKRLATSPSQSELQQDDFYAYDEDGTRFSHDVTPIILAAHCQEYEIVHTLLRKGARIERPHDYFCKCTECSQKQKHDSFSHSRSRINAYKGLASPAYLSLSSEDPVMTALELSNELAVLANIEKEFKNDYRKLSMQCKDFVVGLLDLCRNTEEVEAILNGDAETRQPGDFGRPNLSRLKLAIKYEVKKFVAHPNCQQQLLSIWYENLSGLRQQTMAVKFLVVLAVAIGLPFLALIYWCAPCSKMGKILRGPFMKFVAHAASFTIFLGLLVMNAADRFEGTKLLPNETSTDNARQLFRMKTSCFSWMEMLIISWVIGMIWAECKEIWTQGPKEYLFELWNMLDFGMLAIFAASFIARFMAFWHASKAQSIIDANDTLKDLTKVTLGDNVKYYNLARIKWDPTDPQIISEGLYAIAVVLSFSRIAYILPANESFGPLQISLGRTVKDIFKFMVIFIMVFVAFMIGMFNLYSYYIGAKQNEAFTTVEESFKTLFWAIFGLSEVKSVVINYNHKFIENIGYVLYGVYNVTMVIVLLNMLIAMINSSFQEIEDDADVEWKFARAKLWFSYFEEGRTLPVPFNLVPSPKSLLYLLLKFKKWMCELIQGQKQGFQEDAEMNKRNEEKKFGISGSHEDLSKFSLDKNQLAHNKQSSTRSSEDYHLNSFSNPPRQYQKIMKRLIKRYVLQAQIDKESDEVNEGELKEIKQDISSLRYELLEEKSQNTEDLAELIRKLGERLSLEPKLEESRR
TRPC4 agonist: activators of mouse TRPC4 channel | Q9QUQ5 | HEK293 TRPC4beta/mu-opioid, Fluo4 calcium fluorescence; hits give high values | B-score at 10 µM | hit rate 0.49% among 310,000;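 active = B-score above 5 SD of library B-scores, and initial fluorescence ratio not above library mean plus 5 SD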;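 also: positive B-score marks a calcium rise read as TRPC4 activation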
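Material: TRPC4beta and mu-opioid receptor HEK293 stable cells | Incubation: 45 min room-temperature Fluo4 loading, 110 s read | Detection: Kinetic Fluo4 calcium fluorescence | Measure: Integrated baseline-normalised fluorescence ratio, converted to per-well B score | Benchmarks: Low control buffer alone, high control maximal DAMGO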
TRPC4 inh: TRPC4 (mouse) channel inhibition; B-score at 10 µM; hit rate 0.39% among 300,000; HEK293 TRPC4beta/mu-opioid, DAMGO-evoked Fluo4 calcium flux; hits give low values; Q9QUQ5;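 active = B-score over 3 SD under the library average, no early fluorescence shift, positive overall ratio signal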
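Assay system: TRPC4beta/mu-opioid receptor HEK293 cell line; compound dosing: single concentration per test compound; detection: Fluo4 Ca2+ flux fluorescence; evaluation: per-well B score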
TRPC6 activator: activates the mouse TRPC6 cation channel. HEK293-TRPC6 membrane potential dye fluorescence; hits give high values. B-score at 10 µM. hit rate 0.13% among 310,000;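 active = B-score of the integrated fluorescence ratio above library mean plus 3 SD, and starting fluorescence ratio within library mean plus 5 SD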;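 also: higher score means more depolarization so channel activation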
TRPC4 PAM: allosteric potentiators of mouse TRPC4 channel; Q9QUQ5; HEK293 TRPC4beta/mu-opioid, DAMGO EC20, Fluo-4 Ca2+ flux; hits give high values; B-score at 10 µM; hit rate 0.42% among 310,000;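 active = B-score of calcium response area above 5 SD of library B-scores, with initial fluorescence ratio within 5 SD of library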;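 also: B-score of integrated fluorescence ratio over time as area under calcium response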
Kir21 block: blocks the mouse Kir2.1 inward-rectifier potassium channel | P35561 | B-score at 10 µM | hit rate 0.85% among 310,000 | AID 1672 | HEK293-Kir2.1, FluxOR thallium flux fluorescence; hits give low values;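 active = fluorescence ratio B-score at or below minus 3 SD of library scores, with starting-brightness B-score within 2 SD, cut at about -4.2 in these data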;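 also: channel flux triggered by added potassium and thallium sulfate stimulus; B-score of peak minus minimum fluorescence over baseline after thallium stimulus; more negative B-score means stronger Kir2.1 block with less thallium influx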
An asterisk follows results filed as active; i = inactive. In the library only some 3% were active in any assay of this set; here they are far more common.

SMILES	TRPC6 inh	TRPC4 agonist	TRPC4 inh	TRPC6 activator	TRPC4 PAM	Kir21 block
CC(O)CC(C(=O)NNc1ccccc1)C(=O)NNc1ccccc1 (stereo unspecified)	i	i	i	i	i	-0.03
O=C(NCCN1CCOCC1)c1ccccc1-c1ccccc1	i	i	i	i	i	-0.69
C=CCOc1ccc(/C=C(\C#N)C(=O)Nc2ccccn2)cc1	i	i	i	i	i	0.02
CCN(CC)c1ncnc2scc(C3COc4ccccc4O3)c12 (stereo unspecified)	i	i	-7*	i	i	-1.75
Cc1ccc(Cn2c(=N)c(C(=O)NCC3CCCO3)cc3c(=O)n4ccccc4nc32)cc1 (stereo unspecified)	i	i	i	i	47*	0.74
COc1ccccc1OCC(=O)Nc1ccc(Cl)cc1	i	i	-7*	i	i	0.71
COC1=C/C(=C/c2c(N)n3cc(C)sc3nc2=O)C=CC1=O	i	i	i	i	i	-0.57
CC(C)C[C@@H](COc1ccccc1)N1CCN(Cc2ccccc2)CCC1=O	i	52*	i	i	i	-0.11
C=CCn1c(CCc2cc(C(C)(C)C)c(O)c(C(C)(C)C)c2)n[nH]c1=S	i	i	i	i	i	-1.6
Cc1nnc(Sc2cc(NCCCO)c([N+](=O)[O-])c3nonc23)s1	i	i	-6*	i	i	-7.11*
CC(O)CNCCCOc1ccc(Cl)cc1C(C)(C)C (stereo unspecified)	i	i	i	i	i	-6.19*
Cc1ccc(NC(=O)CCn2ccc([N+](=O)[O-])n2)nc1	i	i	i	i	i	0.41
O=S(=O)(Nc1nc(SCc2ccc(Cl)cc2)n[nH]1)c1ccc(F)cc1	i	i	i	i	i	-10.4*
CC(=O)C(Cc1ccccc1)NC(=O)COC(=O)CCN1C(=O)C2CC=CCC2C1=O (stereo unspecified)	i	i	i	i	i	0.15
O=[N+]([O-])c1cc(-c2ccc(/C=N/n3cnnc3)o2)ccc1Cl	-13.1*	i	i	i	i	1.45
Cc1ccc2c(c1)c1c(n2CC(O)CN2CCOCC2)CCCC1 (stereo unspecified)	i	i	i	i	i	-0.48
CCC(=O)N1CCc2cc(S(=O)(=O)NCCC(=O)N3CCN(c4cccc(C)c4)C(C)C3)ccc21 (stereo unspecified)	i	i	i	i	i	-0.21
COc1ccc(C(CCNCc2ccccc2)c2ccc(F)cc2)cc1 (stereo unspecified)	i	i	i	i	i	-12.2*
CC1=C(C(=O)NCc2ccccc2)C(c2cc(Br)cc(Br)c2OC(C)C)NC(=O)N1 (stereo unspecified)	i	i	i	i	17*	-1.51
CCn1c(SCCN2CCOCC2)nc2c1c(=O)n(C)c(=O)n2C	i	i	i	i	i	0.44
CCCCN(CCCC)/C(N)=N/c1nc(C)cc(C)n1	i	i	-7*	i	i	-2.27
Oc1cccc(/C=N/NC(=S)Nc2cccnc2)c1O	i	50*	i	i	i	0.16
CCn1c(=O)n(CC)c2cc(N3CCCC3)c(NC(=O)c3cc(Cl)ccc3OC)cc21	i	i	i	i	i	0.82
COc1ccc(N2CC(NC(=O)NCC(C)C)CC2=O)cc1 (stereo unspecified)	i	i	i	i	i	-1.15
CC(=O)Cn1ncc(N2CCOCC2)cc1=O	i	i	-8*	i	i	-1.37
SMILES	TRPC6 inh	TRPC4 agonist	TRPC4 inh	TRPC6 activator	TRPC4 PAM	Kir21 block
Cc1ccc(CN2CCCC(CO)(Cc3ccccc3C)C2)s1 (stereo unspecified)	i	i	i	i	i	-4.41*
CCOc1nc(C)cc(C)c1S(=O)(=O)c1cccc(C)c1	i	i	i	i	19*	-4.01
CC(OC(=O)CCc1cc(C(C)(C)C)c(O)c(C(C)(C)C)c1)C(=O)NC1CC1 (stereo unspecified)	i	i	i	i	i	-4.3*
COc1cccc(/C=C/c2nc(C#N)c(NCC(C)C)o2)c1	i	i	i	i	i	-1.22
NCC/C=C1/c2ccccc2CSc2ccccc21	i	i	i	i	i	-4.35*
COc1ccc(C(CCNCc2ccc(F)cc2)c2ccc(F)cc2)cc1 (stereo unspecified)	i	i	i	i	i	-4.95*
CC(=O)N(C)c1ccc(NC(=O)c2ccc([N+](=O)[O-])cc2Cl)cc1	i	i	i	i	i	0.02
O=c1[nH]c2ccccc2cc1CN(Cc1ccco1)S(=O)(=O)c1ccccc1	i	i	i	i	i	-0.33
Cc1ccc(OCC(=O)NNC(=O)C2CC(=O)N(c3ccc4c(c3)OCCO4)C2)cc1 (stereo unspecified)	i	i	i	i	i	-1.21
COc1cc(/C=C/C(=O)c2cccc([N+](=O)[O-])c2)cc(OC)c1OC	i	i	i	i	i	-4.7*
c1ccc(Cn2c(NCc3ccco3)nc3ccccc32)cc1	i	i	-6*	i	i	-0.42
Cc1cc(Cl)c(OCCOCCN2CCNCC2)c(Cl)c1	i	62*	i	i	i	-2.18
O=C(COC(=O)C1C2CC3OC(=O)C1C3C2)Nc1cccc(Cl)c1 (stereo unspecified)	i	i	i	i	i	0.35
CCN(CC)CCCNC(=O)C1c2ccccc2C(=O)N(CCOC)C1c1ccc(F)cc1 (stereo unspecified)	i	i	i	i	i	0.22
C/C(=N/NC(=O)CNC(=O)c1cccnc1)c1ccc(Cl)c(Cl)c1	i	i	i	i	i	1.01
CC1=CC(=O)C=C(C)C1=NOS(=O)(=O)c1ccccc1	i	i	i	i	i	-0.11
Cc1ccc(NC(=O)N2CCCC2C(=O)NCCc2ccccc2)cc1 (stereo unspecified)	i	i	-6*	i	i	0.78
CC1CC(C)CN(C(=O)C2CCN(S(=O)(=O)c3cccc4cccnc34)CC2)C1 (stereo unspecified)	i	i	i	i	i	-0.27
O=C(Nc1ccc(F)cc1)C(NC1CCCCC1)c1ccccc1 (stereo unspecified)	i	i	i	i	i	0.03
CCN(CC)c1nc2ccccc2nc1-n1nc(C)cc1C	i	i	i	i	i	-4.32*
COc1cc(/C=C2/C(=O)NN(c3cccc(C)c3)C2=O)cc([N+](=O)[O-])c1O	i	i	i	i	i	0.45
